Columns and labels:
[1] = test system: Sulfurihydrogenibium azorense; assay: Activation of Sulfurihydrogenibium azorense recombinant alpha carbonic anhydrase by stopped flow CO2 hydrase method
Method in brief: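 Full-length recombinant enzyme in a stopped-flow CO2 hydration assay at 25 °C: 0.2 mM phenol red read at its absorbance maximum, 10 mM Hepes pH 7.5, 0.1 M NaClO4, 10 s traces, CO2 1.7–17 mM. Activators were diluted from 10 mM water stocks down to 0.001 µM and preincubated with enzyme for 15 min at room temperature. Uncatalyzed rates were subtracted. kcat was measured at 10 µM activator. KA came from a steady-state equation, mean of ≥3 determinations.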

[2] = test system: Sulfurihydrogenibium yellowstonense; assay: Activation of Sulfurihydrogenibium yellowstonense recombinant CA by stopped flow CO2 hydrase method

| Compound | KA [1] [µM] | KA [2] [µM] |
| --- | --- | --- |
| N[C@H](Cc1c[nH]c2ccccc12)C(=O)O | 0.003 | 0.002 |
| NCCc1c[nH]c2ccc(O)cc12 | 0.007 | 0.021 |
| N[C@H](Cc1c[nH]cn1)C(=O)O | 0.09 | 0.012 |
| N[C@@H](Cc1c[nH]cn1)C(=O)O | 0.071 | 0.11 |
| N[C@@H](Cc1c[nH]c2ccccc12)C(=O)O | 0.023 | 0.007 |
| NCCc1ccc(O)c(O)c1 | 0.011 | 0.037 |
| NCCN1CCNCC1 | 0.076 | 0.09 |
| NCCc1ccccn1 | 0.34 | 0.33 |
| N[C@@H](Cc1ccc(O)c(O)c1)C(=O)O | 0.004 | 0.09 |
| NCCN1CCOCC1 | 1.15 | 0.1 |
| N[C@H](Cc1ccc(O)c(O)c1)C(=O)O | 0.89 | 0.43 |
| NCCc1c[nH]cn1 | 0.1 | 0.08 |
| NCc1ccccn1 | 0.081 | 0.1 |
| N[C@H](Cc1ccc(O)cc1)C(=O)O | 0.11 | 0.83 |
| N[C@@H](Cc1ccc(O)cc1)C(=O)O | 0.052 | 0.001 |
| CNC[C@@H](O)c1ccc(O)c(O)c1 | 0.074 | 0.68 |
| Nc1ccc(C[C@H](N)C(=O)O)cc1 | 0.09 | 0.97 |
